Diaphorase inh – counter-screen for diaphorase-based assays: diaphorase inhibitors and chemical oxidizers; diaphorase resazurin-to-resorufin fluorescence, NADH, 16 min; bacterial (C. kluyveri) enzyme, not human; 190,000 compounds, 0.69% hits; inhibition, % at 20 µM;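 active means primary screen inhibition at 20 µM above a set limit, cut at about 50% in these data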;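 further: plate controls were DMSO with full reaction for no effect and wells lacking NADH for full effect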
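System: Diaphorase enzyme from Clostridium kluyveri | Amount: Enzyme working solution with 0.14 U/mL diaphorase | Benchmarks: No-NADH positive control and DMSO neutral control | Signal: Fluorescence of resorufin formed from resazurin, Ex 544/Em 590 nm | Schedule: 16-min room-temperature incubation before reading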
HKDC1 inhibitor – inhibitors of human hexokinase HKDC1 | recombinant HKDC1, G6PDH/diaphorase resazurin coupled fluorescence | inhibition, % at 20 µM | 340,000 compounds, 0.16% hits | AID 493160;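 active means inhibition above about 35% when tested at 20 µM, limit read from the data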;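 further: plate controls were DMSO wells with enzyme for no effect and DMSO wells lacking enzyme for full effect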
Target sequence (Q2TB90 whole entry, looked up): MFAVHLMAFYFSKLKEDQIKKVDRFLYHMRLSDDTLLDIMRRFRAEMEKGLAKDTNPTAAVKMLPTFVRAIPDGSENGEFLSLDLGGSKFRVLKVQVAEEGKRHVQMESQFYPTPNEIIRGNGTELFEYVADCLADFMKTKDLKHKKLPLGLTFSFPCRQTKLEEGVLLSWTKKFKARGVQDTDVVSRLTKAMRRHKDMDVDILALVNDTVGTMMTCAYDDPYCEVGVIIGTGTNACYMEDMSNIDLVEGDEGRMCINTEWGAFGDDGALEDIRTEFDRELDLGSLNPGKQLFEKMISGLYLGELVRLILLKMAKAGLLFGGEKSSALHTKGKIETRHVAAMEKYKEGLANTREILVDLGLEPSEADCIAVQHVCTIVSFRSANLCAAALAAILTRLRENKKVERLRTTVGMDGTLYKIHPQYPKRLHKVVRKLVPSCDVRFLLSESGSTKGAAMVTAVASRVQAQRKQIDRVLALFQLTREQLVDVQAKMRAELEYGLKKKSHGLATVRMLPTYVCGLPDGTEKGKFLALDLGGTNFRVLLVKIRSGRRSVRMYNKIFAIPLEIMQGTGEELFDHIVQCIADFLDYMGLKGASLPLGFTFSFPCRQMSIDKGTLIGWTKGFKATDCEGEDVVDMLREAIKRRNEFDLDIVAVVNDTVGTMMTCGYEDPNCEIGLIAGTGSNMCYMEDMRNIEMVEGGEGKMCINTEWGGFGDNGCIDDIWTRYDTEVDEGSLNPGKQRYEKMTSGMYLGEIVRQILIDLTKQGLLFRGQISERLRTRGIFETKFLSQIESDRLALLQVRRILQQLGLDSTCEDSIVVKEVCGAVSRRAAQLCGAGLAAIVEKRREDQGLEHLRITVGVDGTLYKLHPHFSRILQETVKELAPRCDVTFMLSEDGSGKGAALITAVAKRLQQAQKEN
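Test system: recombinant HKDC1 (HK5) hexokinase enzyme, produced in-house; Amount: enzyme 5 µg/mL final; Buffer or medium: Tris pH 8.0 buffer with MgCl2, Tween-20, BSA, BME; Reagent: glucose and ATP substrates; Doses: 20 µM test compound, 1% DMSO; Incubation: 90 min reaction incubation at room temperature, dark; Detection: resorufin fluorescence at 613 nm.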
TbHK1 inh – T. brucei hexokinase 1 inhibition | recombinant TbHK1, G6PDH-coupled NADH A340 | inhibition, % at 10 µM | 220,000 compounds, 0.11% hits | AID 1430;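 active means inhibition of 50% or more in the single-dose primary screen; inactive means inhibition below 50%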
G6PDH CS – counter-screen for G6PDH assay hits: L. mesenteroides G6PDH inhibition; Purified L. mesenteroides G6PDH, diaphorase/resazurin coupled fluorescence, 45 min; inhibition, % at 5 µM; 200,000 compounds, 0.12% hits; in the data active means inhibition above about 50%
PfG6PD inh – PfG6PD (Plasmodium falciparum) enzyme inhibition | PfGluPho enzyme, NADPH resazurin-diaphorase fluorescence | inhibition, % at 20 µM | 350,000 compounds, 0.78% hits;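 active means inhibition reaching at least a set limit at 20 µM in the primary screen, cut at about 59% in these data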;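 further: 0% = DMSO wells with substrate and 100% = DMSO wells lacking glucose-6-phosphate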
PfG6PD confirm – PfG6PD inhibition, single-dose confirmed; shares compounds with PfG6PD inh; recombinant PfGluPho, NADPH-diaphorase-resazurin fluorescence; inhibition, % at 20 µM; 2,400 compounds, 34% hits; AID 504753;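 active means inhibition of at least 50% at 20 µM in any single replicate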;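 further: 0% = DMSO with substrate and 100% = DMSO lacking glucose-6-phosphate substrate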
Diaphorase 10uM – counter-screen for P. falciparum G6PD inhibitors: diaphorase inhibitors, oxidizers. shares compounds with PfG6PD inh. diaphorase-coupled resazurin reduction, fluorescence, NADPH 10 uM. inhibition, % at 20 µM. 820 compounds, 39% hits;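 active means average inhibition reaching 50% or more with the compound at 20 µM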;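 further: resorufin red fluorescence formed as diaphorase reduces resazurin using NADPH; 0% = DMSO with enzyme and 100% = DMSO without enzyme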
Diaph ctr 30uM – inhibits diaphorase or oxidizes, flagging false PfG6PD hits; shares compounds with PfG6PD inh; Diaphorase/resazurin coupled assay, resorufin fluorescence, 30 uM NADPH; inhibition, % at 20 µM; 820 compounds, 29% hits; AID 504863;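 active means inhibition averaging 50% or more, tested at 20 µM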;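 further: 0% = DMSO with enzyme and 100% = DMSO wells lacking diaphorase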
Numbers without * were called inactive; . = no result given. Hits are enriched below; roughly 1.2% of the tested compounds scored in any of these assays.

SMILES	Diaphorase inh	HKDC1 inhibitor	TbHK1 inh	G6PDH CS	PfG6PD inh	PfG6PD confirm	others
COc1cc(/C=C/c2ccc3cccc(O)c3n2)cc(OC)c1OC	.	2	.	.	-1	.
COc1ccc(/C=N/NC(=O)c2ccc(CN3C(=O)c4cccc5cccc3c45)cc2)cc1O	17	-2	-29	0	58	.
CC(=O)N1c2ccccc2Sc2ccc3ccccc3c21	.	.	.	.	25	.
Cc1ccc(/C=N/NC(=O)CCCOc2ccc(Cl)cc2Cl)cc1	21	10	-7	-11	67*	35
COc1ccc(S(=O)(=O)N(C)C[C@H]2OCc3cnnn3CCCC(=O)N([C@@H](C)CO)C[C@H]2C)cc1	.	.	.	.	-5	.
COC1C=CC(CNC(=O)c2cc3c(=O)n4cccc(C)c4nc3n2C)(OC)O1 (stereo not drawn)	6	0	-19	2	79*	-7
CC1Sc2ccc(C(=O)NCc3ccccn3)cc2NC1=O (stereo not drawn)	.	0	.	.	60*	15
COc1ccccc1CNc1ccc(C(=O)O)cc1	14	-3	6	-4	-8	.
CC(=O)NC1=C(NC2CCS(=O)(=O)C2)C(=O)c2ccccc2C1=O (stereo not drawn)	39	14	-2	-12	-3	.
Cn1c(=O)c2c([nH]c(=S)n2Cc2ccc(Cl)cc2)n(C)c1=O	.	-5	.	.	62*	25
c1ccc(-c2nn3c(Cn4nnc5ccccc54)nnc3s2)cc1	9	-11	4	-11	75*	33
COc1ccc(Br)cc1CNc1ccc(O)cc1	29	13	-2	19	68*	38
O=C1/C(=C/c2ccccc2O)SC(=S)N1Cc1cccnc1	7	-2	22	-8	62*	-9
COc1ccc(CN(C)S(=O)(=O)c2nnc(NC(=O)c3ccc(C)cc3)s2)cc1OC	.	1	.	.	88*	70*	Diaphorase 10uM=39;Diaph ctr 30uM=27
COc1ccc(N2CCN(C(=O)CNC(=O)c3ccc4ccccc4c3)CC2)cc1	.	-5	.	.	14	.
c1ccc(Cc2nnc3n2N=C(c2ccccc2)CS3)cc1	16	-1	-2	11	61*	22
CCCc1cc(=O)[nH]c(SCC(=O)NC2CCCc3ccccc32)n1 (stereo not drawn)	.	2	-8	.	64*	29
Cc1cc(C)c2c(=O)n(CC(=O)N3CCC(N4CCCCC4)CC3)sc2n1	13	-8	1	-1	80*	63*	Diaphorase 10uM=-2;Diaph ctr 30uM=2

Screening results deposited in PubChem BioAssay by several laboratories.
